ChEMBL document CHEMBL1687827, “Profiling the Aspergillus fumigatus proteome in response to caspofungin” (2011)
Calls of active or inactive are those of the source. No cut-off for these calls is given here.

How the values were obtained:
Aspergillus fumigatus [1] = assay: Induction of change in 60s ribosomal protein l21 protein level in iTRAQ114 labelled secreted fraction of drug-susceptible Aspergillus fumigatus KU80 delta-akuB at 0.12 ug/ml after 24 hrs in YPD medium by MS (MS/MS) analysis relative to control; assay type: functional
Procedure, shortened: (§1)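 Conidia at 1 × 10⁵/ml grown shaking at 37°C in YPD with or without 0.12 μg/ml caspofungin; mycelia filtered at 24 or 48 h. Secreted fraction taken from the filtrate; cell wall/plasma membrane pellet recovered after French-press lysis and a 5,000 × g spin. Proteins trypsin-digested and iTRAQ-labelled, drug vs no-drug channels at each time, then 2D LC-MS/MS. Protein ratio is the median of ratios from uniquely assigned peptides after median normalization.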

Aspergillus fumigatus [2] = assay: Induction of change in stearic acid desaturase (SdeA), putative gene expression in drug-susceptible Aspergillus fumigatus KU80 delta-akuB at 0.12 ug/ml after 24 hrs in YPD medium by microarray analysis relative to control; assay type: functional
Procedure, shortened: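 Mycelia grown from 1 × 10⁵ conidia/ml in YPD at 37°C, 225 rpm, with or without 0.12 μg/ml caspofungin. Total RNA extracted, DNase-treated; 2 μg labelled per TIGR SOP M007 for whole-genome array hybridization. Three independent experiments with dye flip (6 replicates); >2-fold change deemed significant.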

Aspergillus fumigatus [3] = assay: Induction of change in 14-alpha sterol demethylase Cyp51A protein level in iTRAQ-118 labelled cell wall fraction of drug-resistant Aspergillus fumigatus EMFR-S678P at 0.12 ug/ml after 24 hrs in YPD medium by MS (MS/MS) analysis relative to control; assay type: functional, organism-based
Procedure, shortened: (§2)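 Conidia at 1 × 10⁵/ml were grown at 37°C, shaking at 225 rpm, in YPD with or without 0.12 μg/ml caspofungin for 24 or 48 h. The culture filtrate was kept as the secreted fraction. Mycelia were lysed by French press in HEPES/glycerol/EDTA/PMSF/DTT buffer, and the 5,000 × g pellet was washed to give CW/PM. Proteins were reduced, alkylated and trypsin-digested at 37°C overnight, then iTRAQ-labelled and run by 2D LC-MS/MS. Ratios are the median of unique-peptide ratios, median-normalized, versus the no-drug control.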

Aspergillus fumigatus [4] = assay: Induction of change in ATP citrate lyase, subunit 1, putative protein level in iTRAQ114 labelled secreted fraction of drug-susceptible Aspergillus fumigatus KU80 delta-akuB at 0.12 ug/ml after 24 hrs in YPD medium by MS (MS/MS) analysis relative to control; assay type: functional; procedure, shortened: as §1
Aspergillus fumigatus [5] = assay: Induction of change in glucosamine-fructose-6-phosphate aminotransferase protein level in iTRAQ-118 labelled cell wall fraction of drug-resistant Aspergillus fumigatus EMFR-S678P at 0.12 ug/ml after 48 hrs in YPD medium by MS (MS/MS) analysis relative to control; assay type: functional; procedure, shortened: as §2
Aspergillus fumigatus [6] = assay: Induction of change in allergen Asp F3 protein level in iTRAQ-116 labelled secreted fraction of drug-resistant Aspergillus fumigatus EMFR-S678P at 0.12 ug/ml after 48 hrs in YPD medium by MS (MS/MS) analysis relative to control; assay type: functional; procedure, shortened: as §2
Aspergillus fumigatus [7] = assay: Induction of change in aconitate hydratase, mitochondrial protein level in iTRAQ-116 labelled secreted fraction of drug-susceptible Aspergillus fumigatus KU80 delta-akuB at 0.12 ug/ml after 48 hrs in YPD medium by MS (MS/MS) analysis relative to control; assay type: functional; procedure, shortened: as §1
Aspergillus fumigatus [8] = assay: Induction of change in 60S ribosomal protein L7 protein level in iTRAQ114 labelled cell wall fraction of drug-susceptible Aspergillus fumigatus KU80 delta-akuB at 0.12 ug/ml after 24 hrs in YPD medium by MS (MS/MS) analysis relative to control; assay type: functional; procedure, shortened: as §1
Aspergillus fumigatus [9] = assay: Induction of change in conserved hypothetical gene expression in drug-susceptible Aspergillus fumigatus KU80 delta-akuB at 0.12 ug/ml after 24 hrs in YPD medium by microarray analysis relative to control; assay type: functional
Procedure, shortened: (§3)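 Mycelia grown in YPD ± 0.12 μg/ml caspofungin (1 × 10⁵ conidia/ml, 37°C, shaking) and harvested at 24 or 48 h. Total RNA extracted, DNase-treated and quality-checked; 2 μg labelled per TIGR SOP M007 and hybridized to whole-genome arrays. Three independent experiments with dye flip (6 replicates); drug vs untreated fold change.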

Aspergillus fumigatus [10] = assay: Induction of change in peptidyl-prolyl cis-trans isomerase protein level in iTRAQ-118 labelled cell wall fraction of drug-resistant Aspergillus fumigatus EMFR-S678P at 0.12 ug/ml after 24 hrs in YPD medium by MS (MS/MS) analysis relative to control; assay type: functional; procedure, shortened: as §2
Aspergillus fumigatus [11] = assay: Induction of change in aldehyde dehydrogenase, putative protein level in iTRAQ114 labelled secreted fraction of drug-resistant Aspergillus fumigatus EMFR-S678P at 0.12 ug/ml after 24 hrs in YPD medium by MS (MS/MS) analysis relative to control; assay type: functional; procedure, shortened: as §2
Aspergillus fumigatus [12] = assay: Induction of change in 14-alpha sterol demethylase Cyp51A protein level in iTRAQ-118 labelled cell wall fraction of drug-resistant Aspergillus fumigatus EMFR-S678P at 0.12 ug/ml after 48 hrs in YPD medium by MS (MS/MS) analysis relative to control; assay type: functional; procedure, shortened: as §2
Aspergillus fumigatus [13] = assay: Induction of change in Ribosomal protein S5 protein level in iTRAQ114 labelled cell wall fraction of drug-resistant Aspergillus fumigatus EMFR-S678P at 0.12 ug/ml after 24 hrs in YPD medium by MS (MS/MS) analysis relative to control; assay type: functional, organism-based; procedure, shortened: as §2
Aspergillus fumigatus [14] = assay: Induction of change in 60s ribosomal protein l2 gene expression in drug-susceptible Aspergillus fumigatus KU80 delta-akuB at 0.12 ug/ml after 24 hrs in YPD medium by microarray analysis relative to control; assay type: functional; procedure, shortened: as §3
Aspergillus fumigatus [15] = assay: Induction of change in cytosolic small ribosomal subunit S15, putative protein level in iTRAQ114 labelled secreted fraction of drug-susceptible Aspergillus fumigatus KU80 delta-akuB at 0.12 ug/ml after 24 hrs in YPD medium by MS (MS/MS) analysis relative to control; assay type: functional; procedure, shortened: as §1
Aspergillus fumigatus [16] = assay: Induction of change in glucosamine-fructose-6-phosphate aminotransferase protein level in iTRAQ-118 labelled cell wall fraction of drug-resistant Aspergillus fumigatus EMFR-S678P at 0.12 ug/ml after 24 hrs in YPD medium by MS (MS/MS) analysis relative to control; assay type: functional, organism-based; procedure, shortened: as §2
Aspergillus fumigatus [17] = assay: Induction of change in 60s ribosomal protein L24, putative protein level in iTRAQ114 labelled cell wall fraction of drug-susceptible Aspergillus fumigatus KU80 delta-akuB at 0.12 ug/ml after 24 hrs in YPD medium by MS (MS/MS) analysis relative to control; assay type: functional; procedure, shortened: as §1
Aspergillus fumigatus [18] = assay: Antifungal activity against drug-susceptible Aspergillus fumigatus KU80 delta-akuB assessed as change in hyphal morphology by RPMI medium; assay type: functional; conditions: read-out: MEC
Procedure, shortened: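 CLSI M38-A2 broth microdilution, run in triplicate in RPMI or YPD medium as the line specifies. Caspofungin was dissolved in sterile water. The minimum effective concentration (MEC) was the lowest concentration giving a significant change in hyphal morphology visible to the eye.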

Aspergillus fumigatus [19] = assay: Induction of change in 60s ribosomal protein yl17-b gene expression in drug-susceptible Aspergillus fumigatus KU80 delta-akuB at 0.12 ug/ml after 24 hrs in YPD medium by microarray analysis relative to control; assay type: functional; procedure, shortened: as §3

CC[C@H](C)C[C@H](C)CCCCCCCCC(=O)N[C@H]1C[C@@H](O)[C@@H](NCCN)NC(=O)[C@@H]2[C@@H](O)CCN2C(=O)[C@H]([C@H](O)CCN)NC(=O)[C@H]([C@H](O)[C@@H](O)c2ccc(O)cc2)NC(=O)[C@@H]2C[C@@H](O)CN2C(=O)[C@H]([C@@H](C)O)NC1=O [CASPOFUNGIN]
fold change (FC) (Aspergillus fumigatus [1]): -1 | fold change (FC) (Aspergillus fumigatus [2]): -4.6 | Activity (Aspergillus fumigatus [3]): inactive | fold change (FC) (Aspergillus fumigatus [4]): 3.2 | fold change (FC) (Aspergillus fumigatus [5]): -1.07 | fold change (FC) (Aspergillus fumigatus [6]): -1.52 | fold change (FC) (Aspergillus fumigatus [7]): 1.2 | fold change (FC) (Aspergillus fumigatus [8]): 2 | fold change (FC) (Aspergillus fumigatus [9]): 15.2 | fold change (FC) (Aspergillus fumigatus [10]): -1.15 | fold change (FC) (Aspergillus fumigatus [11]): 1.62 | fold change (FC) (Aspergillus fumigatus [12]): 1.07 | Activity (Aspergillus fumigatus [13]): inactive | fold change (FC) (Aspergillus fumigatus [14]): 3.9 | fold change (FC) (Aspergillus fumigatus [15]): -1 | Activity (Aspergillus fumigatus [16]): inactive | fold change (FC) (Aspergillus fumigatus [17]): 1.5 | minimal effective concentration (Aspergillus fumigatus [18]): 0.25 µg/mL | fold change (FC) (Aspergillus fumigatus [19]): 3.5
